Results taken from ChEMBL document CHEMBL1152757, “Stereoselective synthesis and biological evaluation of syn-1-amino-3-[18F]fluorocyclobutyl-1-carboxylic acid as a potential positron emission tomography brain tumor imaging agent” (Bioorg Med Chem, 2009).

Columns and labels:
Liver [1] = assay: Biodistribution in liver of rat 9L cells implanted Fischer rat at 15 to 30 uCi, iv after 60 mins by gamma-counter; format: ADME, organism-based; details: in vivo, 1 h
In short: (§1)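 Male Fischer 344 rats (125-175 g) implanted intracranially by stereotactic injection of 5 × 10^4 9L gliosarcoma cells. Used 10-12 days after implantation. Tracer given into the tail vein at 15-30 µCi in 0.1-0.3 mL sterile saline. Groups of 4 were sacrificed at 15, 30, 60 and 120 min. Tissues were weighed and gamma-counted against dose standards, and counts decay-corrected to %ID/g (mean ± SD). One-way ANOVA.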

Liver [2] = assay: Biodistribution in liver of rat 9L cells implanted Fischer rat at 15 to 30 uCi, iv after 120 mins by gamma-counter; format: ADME, organism-based; details: in vivo, 2 h; in short: as §1
Pancreas [3] = assay: Biodistribution in pancreas of rat 9L cells implanted Fischer rat at 15 to 30 uCi, iv after 15 mins by gamma-counter; format: ADME, organism-based; details: in vivo, 0.25 h; in short: as §1
Pancreas [4] = assay: Biodistribution in pancreas of rat 9L cells implanted Fischer rat at 15 to 30 uCi, iv after 30 mins by gamma-counter; format: ADME, organism-based; details: in vivo, 0.5 h; in short: as §1
Pancreas [5] = assay: Biodistribution in pancreas of rat 9L cells implanted Fischer rat at 15 to 30 uCi, iv after 60 mins by gamma-counter; format: ADME, organism-based; details: in vivo, 1 h; in short: as §1
Pancreas [6] = assay: Biodistribution in pancreas of rat 9L cells implanted Fischer rat at 15 to 30 uCi, iv after 120 mins by gamma-counter; format: ADME, organism-based; details: in vivo, 2 h; in short: as §1
Spleen [7] = assay: Biodistribution in spleen of rat 9L cells implanted Fischer rat at 15 to 30 uCi, iv after 15 mins by gamma-counter; format: ADME, organism-based; details: in vivo, 0.25 h; in short: as §1
Spleen [8] = assay: Biodistribution in spleen of rat 9L cells implanted Fischer rat at 15 to 30 uCi, iv after 30 mins by gamma-counter; format: ADME, organism-based; details: in vivo, 0.5 h; in short: as §1
Spleen [9] = assay: Biodistribution in spleen of rat 9L cells implanted Fischer rat at 15 to 30 uCi, iv after 60 mins by gamma-counter; format: ADME, organism-based; details: in vivo, 1 h; in short: as §1
Spleen [10] = assay: Biodistribution in spleen of rat 9L cells implanted Fischer rat at 15 to 30 uCi, iv after 120 mins by gamma-counter; format: ADME, organism-based; details: in vivo, 2 h; in short: as §1
Kidney [11] = assay: Biodistribution in kidney of rat 9L cells implanted Fischer rat at 15 to 30 uCi, iv after 15 mins by gamma-counter; format: ADME, organism-based; details: in vivo, 0.25 h; in short: as §1
Kidney [12] = assay: Biodistribution in kidney of rat 9L cells implanted Fischer rat at 15 to 30 uCi, iv after 30 mins by gamma-counter; format: ADME, organism-based; details: in vivo, 0.5 h; in short: as §1
Kidney [13] = assay: Biodistribution in kidney of rat 9L cells implanted Fischer rat at 15 to 30 uCi, iv after 60 mins by gamma-counter; format: ADME, organism-based; details: in vivo, 1 h; in short: as §1
Kidney [14] = assay: Biodistribution in kidney of rat 9L cells implanted Fischer rat at 15 to 30 uCi, iv after 120 mins by gamma-counter; format: ADME, organism-based; details: in vivo, 2 h; in short: as §1
Muscle tissue [15] = assay: Biodistribution in muscle of rat 9L cells implanted Fischer rat at 15 to 30 uCi, iv after 15 mins by gamma-counter; format: ADME, organism-based; details: in vivo, 0.25 h; in short: as §1
Muscle tissue [16] = assay: Biodistribution in muscle of rat 9L cells implanted Fischer rat at 15 to 30 uCi, iv after 30 mins by gamma-counter; format: ADME, organism-based; details: in vivo, 0.5 h; in short: as §1
Muscle tissue [17] = assay: Biodistribution in muscle of rat 9L cells implanted Fischer rat at 15 to 30 uCi, iv after 60 mins by gamma-counter; format: ADME, organism-based; details: in vivo, 1 h; in short: as §1
Muscle tissue [18] = assay: Biodistribution in muscle of rat 9L cells implanted Fischer rat at 15 to 30 uCi, iv after 120 mins by gamma-counter; format: ADME, organism-based; details: in vivo, 2 h; in short: as §1
Brain [19] = assay: Biodistribution in brain of rat 9L cells implanted Fischer rat at 15 to 30 uCi, iv after 15 mins by gamma-counter; format: ADME, organism-based; details: in vivo, 0.25 h; in short: as §1
Brain [20] = assay: Biodistribution in brain of rat 9L cells implanted Fischer rat at 15 to 30 uCi, iv after 30 mins by gamma-counter; format: ADME, organism-based; details: in vivo, 0.5 h; in short: as §1
Brain [21] = assay: Biodistribution in brain of rat 9L cells implanted Fischer rat at 15 to 30 uCi, iv after 60 mins by gamma-counter; format: ADME, organism-based; details: in vivo, 1 h; in short: as §1
Brain [22] = assay: Biodistribution in brain of rat 9L cells implanted Fischer rat at 15 to 30 uCi, iv after 120 mins by gamma-counter; format: ADME, organism-based; details: in vivo, 2 h; in short: as §1
[23] = Biodistribution in tumor of rat 9L cells implanted Fischer rat at 15 to 30 uCi, iv after 15 mins by gamma-counter; format: ADME, organism-based, Neoplasm; details: in vivo, 0.25 h; in short: as §1
[24] = Biodistribution in tumor of rat 9L cells implanted Fischer rat at 15 to 30 uCi, iv after 30 mins by gamma-counter; format: ADME, organism-based, Neoplasm; details: in vivo, 0.5 h; in short: as §1
[25] = Biodistribution in tumor of rat 9L cells implanted Fischer rat at 15 to 30 uCi, iv after 60 mins by gamma-counter; format: ADME, organism-based, Neoplasm; details: in vivo, 1 h; in short: as §1
[26] = Biodistribution in tumor of rat 9L cells implanted Fischer rat at 15 to 30 uCi, iv after 120 mins by gamma-counter; format: ADME, organism-based, Neoplasm; details: in vivo, 2 h; in short: as §1
Bone = assay: Biodistribution in bone of rat 9L cells implanted Fischer rat at 15 to 30 uCi, iv after 15 mins by gamma-counter; format: ADME, organism-based, Bone element; details: in vivo, 0.25 h; in short: as §1

Drug uptake (Liver [1]): 0.41 % ID/g
Drug uptake (Liver [2]): 0.4 % ID/g
Drug uptake (Pancreas [3]): 2.37 % ID/g
Drug uptake (Pancreas [4]): 3.36 % ID/g
Drug uptake (Pancreas [5]): 2.83 % ID/g
Drug uptake (Pancreas [6]): 2.78 % ID/g
Drug uptake (Spleen [7]): 0.68 % ID/g
Drug uptake (Spleen [8]): 0.61 % ID/g
Drug uptake (Spleen [9]): 0.52 % ID/g
Drug uptake (Spleen [10]): 0.4 % ID/g
Drug uptake (Kidney [11]): 0.76 % ID/g
Drug uptake (Kidney [12]): 0.8 % ID/g
Drug uptake (Kidney [13]): 0.7 % ID/g
Drug uptake (Kidney [14]): 0.56 % ID/g
Drug uptake (Muscle tissue [15]): 0.35 % ID/g
Drug uptake (Muscle tissue [16]): 0.43 % ID/g
Drug uptake (Muscle tissue [17]): 0.42 % ID/g
Drug uptake (Muscle tissue [18]): 0.39 % ID/g
Drug uptake (Brain [19]): 0.2 % ID/g
Drug uptake (Brain [20]): 0.18 % ID/g
Drug uptake (Brain [21]): 0.2 % ID/g
Drug uptake (Brain [22]): 0.25 % ID/g
Drug uptake [23]: 1.4 % ID/g
Drug uptake [24]: 2.1 % ID/g
Drug uptake [25]: 1.48 % ID/g
Drug uptake [26]: 1.93 % ID/g
Drug uptake (Bone): 0.25 % ID/g
Structure (SMILES): N[C@]1(C(=O)O)C[C@H]([18F])C1
